Activity calls are given as the source filed them. The rule behind the calls is not given here.
How the values were obtained:
[1] = biological target: T1, Histone-arginine methyltransferase CARM1 (Homo sapiens, UniProt Q86X55); test: Inhibition of CARM1 (unknown origin)
T1 sequence (Q86X55 whole entry): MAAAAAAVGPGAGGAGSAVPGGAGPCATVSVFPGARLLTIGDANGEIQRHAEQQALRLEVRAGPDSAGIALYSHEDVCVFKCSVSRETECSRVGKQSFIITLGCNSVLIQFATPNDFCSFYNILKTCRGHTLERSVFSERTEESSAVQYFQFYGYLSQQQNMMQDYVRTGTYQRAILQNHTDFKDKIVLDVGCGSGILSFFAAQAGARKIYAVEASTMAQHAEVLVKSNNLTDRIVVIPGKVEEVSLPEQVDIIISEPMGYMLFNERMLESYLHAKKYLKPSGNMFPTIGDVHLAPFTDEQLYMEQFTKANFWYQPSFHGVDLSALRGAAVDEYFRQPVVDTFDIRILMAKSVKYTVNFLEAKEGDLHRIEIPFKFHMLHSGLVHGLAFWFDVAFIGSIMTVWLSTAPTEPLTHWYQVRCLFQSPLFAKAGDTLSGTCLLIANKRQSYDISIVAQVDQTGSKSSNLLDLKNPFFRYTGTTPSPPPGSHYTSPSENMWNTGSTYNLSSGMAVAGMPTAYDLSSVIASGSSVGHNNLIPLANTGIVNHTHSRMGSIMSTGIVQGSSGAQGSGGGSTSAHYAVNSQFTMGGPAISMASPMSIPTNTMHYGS
Procedure, shortened: (§1)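 Radiometric methyltransfer assay. Enzyme transfers a tritiated methyl from ³H-SAM onto a biotin-labelled peptide substrate, with unlabelled SAM added when needed. The methylated peptide is captured in FlashPlate wells and counted by scintillation. IC50 comes from titrating compound under balanced conditions, with both peptide substrate and SAM at their Km concentrations.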

[2] = biological target: Protein arginine N-methyltransferase 5 (Homo sapiens, UniProt O14744); test: Inhibition of PRMT5 (unknown origin); procedure, shortened: as §1
Sequence of Protein arginine N-methyltransferase 5 (O14744 whole entry): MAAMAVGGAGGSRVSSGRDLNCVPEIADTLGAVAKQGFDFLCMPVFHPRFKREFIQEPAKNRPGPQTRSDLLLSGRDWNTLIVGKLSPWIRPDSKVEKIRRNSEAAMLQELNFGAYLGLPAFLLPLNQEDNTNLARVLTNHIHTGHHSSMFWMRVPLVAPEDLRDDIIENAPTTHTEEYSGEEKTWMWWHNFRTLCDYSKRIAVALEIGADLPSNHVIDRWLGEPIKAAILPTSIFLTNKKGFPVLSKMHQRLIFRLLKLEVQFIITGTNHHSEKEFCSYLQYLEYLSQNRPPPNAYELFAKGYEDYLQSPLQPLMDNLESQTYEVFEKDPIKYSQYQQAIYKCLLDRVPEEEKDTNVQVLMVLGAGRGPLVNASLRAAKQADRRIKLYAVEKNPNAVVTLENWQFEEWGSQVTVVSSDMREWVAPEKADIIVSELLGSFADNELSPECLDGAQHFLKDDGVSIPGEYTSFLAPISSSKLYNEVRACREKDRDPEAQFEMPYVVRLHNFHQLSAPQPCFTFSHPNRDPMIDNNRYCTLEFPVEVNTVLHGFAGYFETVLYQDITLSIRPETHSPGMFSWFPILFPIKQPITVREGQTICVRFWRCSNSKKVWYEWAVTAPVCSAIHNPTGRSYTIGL

[3] = biological target: T2, Histone-arginine methyltransferase CARM1 (Homo sapiens) (UniProt Q86X55); test: Noncompetitive inhibition of CARM1 (unknown origin) at varying levels of peptide substrate and cofactor 3H-SAM by scintillation proximity assay
T2 sequence (whole entry): T1 sequence (Q86X55 whole entry)

IC50 [1]	SMILES	IC50 [2]	inhibition [3]
0.094 µM	CNCCN1CC(NCc2cccc(C(F)(F)F)c2)C1	–	–
0.13 µM	CNCCN1CC(NCc2cccc(F)c2)C1	–	–
0.09 µM	CNCCN1CC(NCc2cccc(OC(F)(F)F)c2)C1	–	–
0.33 µM	CNCCN1CCC(NCc2cccc(-c3ccccc3)c2)CC1	–	–
0.144 µM	CNCCN1CC(OCc2cccc(OC(F)(F)F)c2)C1	–	–
0.223 µM	CNCCN1CCC(NCc2cccc(F)c2)CC1	–	–
0.302 µM	CNCCN1CCC(NCc2cccc(C(F)(F)F)c2)CC1	–	–
0.342 µM	CNCCN1CCC(NCc2cccc(OC(F)(F)F)c2)CC1	–	–
0.067 µM	CNCCN1CC(NCc2cccc(Br)c2)C1	–	–
0.05 µM	CNCCN1CC(NCc2cccc(Cl)c2)C1	–	–
0.157 µM	CNCCN1CCC(NCc2cccc(Cl)c2)CC1	–	–

SMILES	IC50 [1]	IC50 [2]	inhibition [3]
CNCCN1CCC(NCc2ccccc2)CC1	0.471 µM	> 50 µM	–
CNCCN1CCC(NCc2cccc(Br)c2)CC1	0.094 µM	> 50 µM	Active
